Consider seven molecules from ChEMBL document CHEMBL1122302, “2-Benzazepines. 2. Thiazolo[5,4-d][2]benzazepines” (J Med Chem, 1983).

Structures are written as SMILES.

Assay [1] deals with GABA-A receptor; anion channel. The assay can be described thus: In vitro displacement of [3H]diazepam from GABA-A benzodiazepine receptor. The format is protein-complex assay. (In a radioligand displacement assay an active substance lowers the binding of a labelled ligand.)
Assay [2] in a line: Prevention of metrazole induced convulsions in the antimetrazole test. The settings on record: Mus musculus. Format: functional. Summed up:
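Test compound given as a suspension in 5% acacia to three male CF-1 animals per dose level; metrazole 70 mg/kg iv 1 h later.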

With `Nc1nc2c(s1)CN=C(c1ccccc1Cl)c1cc(Cl)ccc1-2`, the IC50 (usually the point on the concentration scale where inhibition reaches its midpoint) in assay [1] amounted to 1.6 nM. In addition, the 50% effective dose (ED50) (commonly the dose at which the effect has come halfway, by size or by number of responders) in assay [2] worked out at 9.3 mg/kg.

Turning to `Nc1nc2c(s1)CN=C(c1ccccc1F)c1cc(Cl)ccc1-2`, in assay [1], the IC50 was 2.8 nM. The same molecule came in with a median effective dose (ED50) in assay [2] of 7.7 mg/kg. Taken in the same sequence, the figures for `Cc1nc2c(s1)CN=C(c1ccccc1)c1cc(Cl)ccc1-2` were 32 nM and 63 mg/kg.

For `Cc1nc2c(s1)CN=C(c1ccccc1F)c1cc(Cl)ccc1-2`, the IC50 in assay [1] was 7.8 nM. It took a dose of 30 mg/kg to reach the 50% effect level in assay [2] (ED50). For `Cc1nc2c(s1)CN=C(c1ccccc1Cl)c1cc(Cl)ccc1-2` the same measures were 4.1 nM and 50 mg/kg. Taken in the same sequence, the figures for `Nc1nc2c(s1)CN=C(c1ccccc1)c1cc(Cl)ccc1-2` were 10.5 nM and 7.4 mg/kg. For `CN1C(=O)CN=C(c2ccccc2)c2cc(Cl)ccc21` [DIAZEPAM], in assay [2], the 50% effective dose (ED50) is 1 mg/kg.
